Activity calls are given as the source filed them. The calls are words filed in the database; no cut-off is given here.
Columns and labels:
[1] = tested on: MCF7; assay: Growth inhibition of human MCF7 cells after 48 hrs by sulforhodamine B assay; assay type: functional; details: MCF7, 48 h
How it was run: (§1)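 NCI 60-cell-line screen: cells exposed 48 h to five 10-fold dilutions starting at 100 μM (range 10−4 to 10−8 M), then stained with sulforhodamine B. Optical densities relative to control plotted against log concentration. GI50 interpolated between points above and below 50% growth. Single determinations.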

[2] = tested on: OVCAR-3; assay: Growth inhibition of human OVCAR3 cells after 48 hrs by sulforhodamine B assay; assay type: functional; details: OVCAR-3, 48 h; how it was run: as §1
[3] = tested on: HOP-62; assay: Growth inhibition of human HOP62 cells after 48 hrs by sulforhodamine B assay; assay type: functional; details: HOP-62, 48 h; how it was run: as §1
[4] = molecular target: T1, DNA topoisomerase 1 (Homo sapiens) (UniProt P11387); assay: Inhibition of human recombinant topoisomerase 1-mediated DNA cleavage using [32P]-3'-end-labeled 117-bp DNA fragment as substrate at 0.1 to 100 uM after 20 mins by SDS-PAGE analysis
T1 sequence (whole entry): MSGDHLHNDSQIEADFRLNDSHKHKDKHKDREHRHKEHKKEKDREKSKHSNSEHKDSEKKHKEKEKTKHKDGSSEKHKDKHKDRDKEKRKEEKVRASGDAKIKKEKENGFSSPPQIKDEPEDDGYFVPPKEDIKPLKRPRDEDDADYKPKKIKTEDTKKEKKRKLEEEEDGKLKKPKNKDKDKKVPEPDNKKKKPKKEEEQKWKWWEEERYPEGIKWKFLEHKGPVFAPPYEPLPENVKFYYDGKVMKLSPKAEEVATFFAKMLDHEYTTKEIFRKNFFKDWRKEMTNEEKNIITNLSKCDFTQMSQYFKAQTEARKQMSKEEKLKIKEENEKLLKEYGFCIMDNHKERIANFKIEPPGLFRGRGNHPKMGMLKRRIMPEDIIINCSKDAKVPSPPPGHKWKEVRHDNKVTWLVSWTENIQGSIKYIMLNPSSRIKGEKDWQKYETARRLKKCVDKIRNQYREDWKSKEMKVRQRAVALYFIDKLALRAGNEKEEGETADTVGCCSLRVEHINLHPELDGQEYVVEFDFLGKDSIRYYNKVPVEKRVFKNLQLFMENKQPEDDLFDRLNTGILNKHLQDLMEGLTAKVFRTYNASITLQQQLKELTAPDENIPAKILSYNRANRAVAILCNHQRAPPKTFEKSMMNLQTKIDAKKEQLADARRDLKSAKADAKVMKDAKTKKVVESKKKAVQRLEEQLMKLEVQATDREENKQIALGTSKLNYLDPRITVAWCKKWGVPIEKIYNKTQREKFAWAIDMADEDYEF
How it was run: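 Human Top1 expressed in baculovirus and purified. Substrate is a 117-bp oligonucleotide carrying the pBluescript SK(−) cleavage sites, 3′-end-labeled by Klenow fill-in with [α-32P]dGTP. Compound at 0.1, 1, 10, 100 μM; reaction stopped with 0.5% SDS (final) plus formamide loading dye.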

[5] = tested on: SF-539; assay: Growth inhibition of human SF539 cells after 48 hrs by sulforhodamine B assay; assay type: functional; details: SF-539, 48 h; how it was run: as §1
[6] = tested on: UACC-62; assay: Growth inhibition of human UACC62 cells after 48 hrs by sulforhodamine B assay; assay type: functional; details: UACC-62, 48 h; how it was run: as §1
[7] = tested on: SN12C; assay: Growth inhibition of human SN12C cells after 48 hrs by sulforhodamine B assay; assay type: functional; how it was run: as §1
[8] = tested on: DU-145; assay: Growth inhibition of human DU145 cells after 48 hrs by sulforhodamine B assay; assay type: functional; details: DU-145, 48 h; how it was run: as §1
[9] = tested on: HCT-116; assay: Growth inhibition of human HCT116 cells after 48 hrs by sulforhodamine B assay; assay type: functional; details: HCT-116, 48 h; how it was run: as §1
[10] = tested on: MCF7; assay: Growth inhibition of human MCF7 cells at 10 uM after 48 hrs by sulforhodamine B assay; assay type: functional, cell-based
How it was run: (§2)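 NCI screen single-concentration test at 10 μM, 48 h exposure, sulforhodamine B staining. Optical density read relative to untreated control. Used as initial testing to decide whether multi-dose GI50 testing was warranted.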

[11] = tested on: SF-539; assay: Growth inhibition of human SF539 cells at 10 uM after 48 hrs by sulforhodamine B assay; assay type: functional, cell-based; how it was run: as §2
[12] = tested on: HOP-62; assay: Growth inhibition of human HOP62 cells at 10 uM after 48 hrs by sulforhodamine B assay; assay type: functional, cell-based; how it was run: as §2
[13] = tested on: HCT-116; assay: Growth inhibition of human HCT116 cells at 10 uM after 48 hrs by sulforhodamine B assay; assay type: functional, cell-based; how it was run: as §2
[14] = tested on: SN12C; assay: Growth inhibition of human SN12C cells at 10 uM after 48 hrs by sulforhodamine B assay; assay type: functional, cell-based; how it was run: as §2
[15] = tested on: OVCAR-3; assay: Growth inhibition of human OVCAR3 cells at 10 uM after 48 hrs by sulforhodamine B assay; assay type: functional, cell-based; how it was run: as §2
[16] = tested on: DU-145; assay: Growth inhibition of human DU145 cells at 10 uM after 48 hrs by sulforhodamine B assay; assay type: functional, cell-based; how it was run: as §2
[17] = tested on: UACC-62; assay: Growth inhibition of human UACC62 cells at 10 uM after 48 hrs by sulforhodamine B assay; assay type: functional, cell-based; how it was run: as §2
[18] = molecular target: T1, DNA topoisomerase 1 (Homo sapiens); assay: Inhibition of human recombinant topoisomerase 1-mediated DNA cleavage using [32P]-3'-end-labeled 117-bp DNA fragment as substrate at 100 uM after 20 mins by SDS-PAGE analysis
How it was run: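 Human recombinant Top1 purified from baculovirus. Substrate: 117-bp oligonucleotide 3′-end-labeled by Klenow fill-in with [α-32P]dGTP, ~2 nM. Compounds tested at 0.1–100 μM. Stopped with 0.5% SDS plus formamide loading dye. Cleavage sites scored on gel.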

| GI50 [1] [nM] | GI50 [2] [nM] | inhibition [4] | GI50 [8] [nM] | GI50 [9] [nM] | inhibition [18] | Structure (SMILES) | GI50 [3] [nM] | GI50 [5] [nM] | GI50 [6] [nM] | GI50 [7] [nM] | growth inhibition (GI) [10] | growth inhibition (GI) [11] | growth inhibition (GI) [12] | growth inhibition (GI) [13] | growth inhibition (GI) [14] | growth inhibition (GI) [15] | growth inhibition (GI) [16] | growth inhibition (GI) [17] |
| --- | --- | --- | --- | --- | --- | --- | --- | --- | --- | --- | --- | --- | --- | --- | --- | --- | --- | --- |
| 1900 | 12000 | Active | 7600 | 390 | – | COc1cc2c3c(n(CCCN4CCOCC4)c(=O)c2cc1OC)-c1ccncc1C3=O | 5000 | > 100000 | 85000 | 5900 | – | – | – | – | – | – | – | – |
| – | – | Active | – | – | – | COc1ccc2c(n1)C(=O)c1c-2n(CCCN2CCOCC2)c(=O)c2cc(OC)c(OC)cc12 | – | – | – | – | Active | Active | Active | Active | Active | Active | Active | – |
| 3900 | 7400 | Active | 2900 | 620 | – | COc1cc2c3c(n(CCCN(C)C)c(=O)c2cc1OC)-c1ccncc1C3=O | 6500 | 12000 | > 100000 | 8500 | – | – | – | – | – | – | – | – |
| – | – | Active | – | – | – | COc1cc2c3c(n(CCCN(C)C)c(=O)c2cc1OC)-c1cnccc1C3=O | – | – | – | – | Active | Active | Active | – | Active | Active | Active | Active |
| 100 | 310 | Active | 340 | 330 | – | COc1cnc2c(c1)C(=O)c1c-2n(CCCN2CCOCC2)c(=O)c2cc(OC)c(OC)cc12 | 240 | 270 | 220 | 340 | – | – | – | – | – | – | – | – |
| 20 | 110 | Active | 40 | 50 | – | COc1cnc2c(c1)C(=O)c1c-2n(CCCN2CCOCC2)c(=O)c2cc([N+](=O)[O-])ccc12 | 51 | 35 | 40 | 43 | – | – | – | – | – | – | – | – |
| 4100 | 24000 | Active | 24000 | 2500 | – | COc1cc2c3c(n(CCCN4CCOCC4)c(=O)c2cc1OC)-c1cnccc1C3=O | 6500 | 40000 | 48000 | 16000 | – | – | – | – | – | – | – | – |
| 52 | 370 | Active | 310 | 220 | – | COc1cc2c3c(n(CCCN4CCOCC4)c(=O)c2cc1OC)-c1ncccc1C3=O | 300 | – | 100 | 520 | – | – | – | – | – | – | – | – |
| – | – | Active | – | – | – | COc1cc2c3c(n(CCCN(C)C)c(=O)c2cc1OC)-c1cccnc1C3=O | – | – | – | – | Active | Active | Active | Active | Active | Active | Active | Active |
| 600 | 6300 | Active | 3600 | 2500 | – | COc1cnc2c(c1)C(=O)c1c-2n(CCCN2CCOCC2)c(=O)c2ccccc12 | 4100 | 3500 | 1700 | 2600 | – | – | – | – | – | – | – | – |

Second part, the molecule before the results:

| Structure (SMILES) | GI50 [1] [nM] | GI50 [2] [nM] | inhibition [4] | GI50 [8] [nM] | GI50 [9] [nM] | inhibition [18] | GI50 [3] [nM] | GI50 [5] [nM] | GI50 [6] [nM] | GI50 [7] [nM] | growth inhibition (GI) [10] | growth inhibition (GI) [11] | growth inhibition (GI) [12] | growth inhibition (GI) [13] | growth inhibition (GI) [14] | growth inhibition (GI) [15] | growth inhibition (GI) [16] | growth inhibition (GI) [17] |
| --- | --- | --- | --- | --- | --- | --- | --- | --- | --- | --- | --- | --- | --- | --- | --- | --- | --- | --- |
| COc1cc2c3c(n(C)c(=O)c2cc1OC)-c1cc2c(cc1C3=O)OCO2 | 1900 | – | – | 4800 | – | Active | 2800 | 1700 | 560 | 26000 | – | – | – | – | – | – | – | – |
| COc1cnc2c(c1)C(=O)c1c-2n(CCCN(C)C)c(=O)c2cc([N+](=O)[O-])ccc12 | 24 | 140 | Active | 51 | 74 | – | 54 | 78 | 52 | 57 | – | – | – | – | – | – | – | – |
| CC[C@@]1(O)C(=O)OCc2c1cc1n(c2=O)Cc2cc3ccccc3nc2-1 [CAMPTOTHECIN] | 13 | – | – | – | – | – | – | – | – | – | – | – | – | – | – | – | – | – |
| COc1ccc2c(n1)C(=O)c1c-2n(CCCN(C)C)c(=O)c2cc(OC)c(OC)cc12 | – | – | Active | – | – | – | – | – | – | – | Active | Active | Active | Active | Active | Active | Active | Active |
| COc1cc2c3c(n(CCCN(C)C)c(=O)c2cc1OC)-c1ncccc1C3=O | 440 | 3600 | Active | 1700 | 1600 | – | 3400 | 4100 | 13000 | 3200 | – | – | – | – | – | – | – | – |
| COc1cnc2c(c1)C(=O)c1c-2n(CCCN(C)C)c(=O)c2cc(OC)c(OC)cc12 | 130 | 2900 | Active | 880 | 1500 | – | 920 | 1100 | 3900 | 3600 | – | – | – | – | – | – | – | – |
| COc1cnc2c(c1)C(=O)c1c-2n(CCCN(C)C)c(=O)c2ccccc12 | 210 | 940 | Active | 300 | 340 | – | 300 | 570 | 540 | 260 | – | – | – | – | – | – | – | – |
